# DYRK1A inh: blocks rat Dyrk1A kinase activity. Q63470. 0.43% of 310,000 active. AID 504441. ADP-Glo luminescence, NFATc1 peptide. inhibition, % at 12.5 µM; in the data active = inhibition above about 50%;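 also: plate controls were vehicle with enzyme for no effect and no enzyme for full effect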
# CAL PDZ FP-1: inhibitors of human CAL PDZ peptide binding; purified CAL PDZ, TMR-peptide fluorescence polarization, 1 h; inhibition, % at 20 µM; 0.02% of 330,000 active;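 active = highest replicate inhibition of at least 40%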;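 also: plate controls were DMSO neutral control wells for no effect and unlabeled competitor peptide control wells for full effect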
#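 material = purified tagged CAL PDZ domain construct (CerCALP) | buffer or medium = sodium phosphate/NaCl buffer pH 7.4 with TCEP, IgG, Thesit | reagent = TMR-labelled reporter peptide T*-PRC34 bound in PDZ groove | incubation = 1 h room-temperature incubation prior to read | measured by = fluorescence polarization (mP) | evaluation = percent inhibition from loss of millipolarization | control set = unlabelled peptide and DMSO controls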
# CDK5 p35 inh: blocks human CDK5/p35 kinase activity; Q00535+Q15078; Recombinant CDK5/p35, ADP-Glo luminescence, 60 min; inhibition, % at 10 µM; 0.01% of 330,000 active; AID 488839;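 active = highest replicate inhibition of at least 50% and at least 75% of replicates reaching 50%; inconclusive = only one of the two criteria met; inactive = both criteria failed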;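 also: plate controls were DMSO neutral control for no effect and GW8510 at 10 µM for full effect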
# Target sequence (Q00535 whole entry, looked up): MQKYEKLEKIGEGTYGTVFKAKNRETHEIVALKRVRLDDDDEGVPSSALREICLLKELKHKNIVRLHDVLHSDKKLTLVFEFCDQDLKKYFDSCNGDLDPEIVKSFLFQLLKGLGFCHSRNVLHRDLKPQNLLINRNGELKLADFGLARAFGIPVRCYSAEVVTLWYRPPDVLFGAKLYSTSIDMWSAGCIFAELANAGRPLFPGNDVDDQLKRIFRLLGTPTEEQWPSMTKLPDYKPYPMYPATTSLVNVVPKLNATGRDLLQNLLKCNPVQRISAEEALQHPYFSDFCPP
# Target sequence (Q15078 whole entry, looked up): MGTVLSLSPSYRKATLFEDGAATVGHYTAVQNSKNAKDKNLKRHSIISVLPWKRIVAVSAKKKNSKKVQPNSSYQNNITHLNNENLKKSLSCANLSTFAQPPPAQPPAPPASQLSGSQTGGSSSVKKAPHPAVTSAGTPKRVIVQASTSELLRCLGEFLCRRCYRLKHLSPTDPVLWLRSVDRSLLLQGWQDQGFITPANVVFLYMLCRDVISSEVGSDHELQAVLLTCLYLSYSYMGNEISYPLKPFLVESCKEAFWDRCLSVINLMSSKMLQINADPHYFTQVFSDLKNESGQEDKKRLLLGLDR
# Rtt109 HAT inh: C. albicans Rtt109 histone acetyltransferase inhibition; inhibition, % at 34.9 µM; purified Rtt109/Vps75, ThioGlo CoA-SH fluorescence, 4 h; Q5AAJ8; 0.16% of 330,000 active;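 active = inhibition of at least 50% in every replicate; inconclusive = best replicate reaches 50% inhibition but some replicates fall short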
# CAL PDZ FP-2: inhibitors of human CAL PDZ peptide binding; Q9HD26; purified CAL PDZ, TMR-peptide fluorescence polarization, 1 h; inhibition, % at 24.9 µM; 0.92% of 300,000 active;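 active = mean inhibition of at least 30% with at least half of replicates also reaching 30%; inconclusive = no clear call, values can overlap the other calls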;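 also: 0% = DMSO neutral control and 100% = excess unlabeled competitor peptide PRC23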
# dFosB act: enhances mouse delta FosB homodimer DNA binding; P13346; purified delta FosB, TAMRA-CDK5 oligo fluorescence polarization; percent of positive-control signal above neutral wells; activation, % at 25 µM; 0.99% of 340,000 active; AID 493131;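 active = mean activation above about 17%, with every replicate also reaching it, limit read from the data, passing the limit was not always enough; inconclusive = only one of the two conditions met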
# An asterisk follows results filed as active; ? = inconclusive; / = not tested or not shown; + = active, no number; ! = a repeat was not active. Only some compounds are listed: those with a hit (about 2.2% of all), similar ones and a draw of the others.
SMILES,DYRK1A inh,CAL PDZ FP-1,CDK5 p35 inh,Rtt109 HAT inh,CAL PDZ FP-2,dFosB act
CC1=CC(C)C(CN(CCC[N+](C)(C)C)C(=O)Nc2ccccc2)C(C)C1 (stereo not given),5,0,0,-11,42*,5
COc1cc(O)c2c(=O)c(-c3ccc(O[C@@H]4O[C@H](CO)[C@@H](O)[C@H](O)[C@H]4O)cc3)coc2c1,2,/,1,-5,-9,-17
CN(C)CCCN(C(=O)c1ccc2c(c1)CCCC2)c1nc2ccc(Cl)cc2s1,-1,-5,0,1,0,6
O=C(C1CCCC1)N1CCN(S(=O)(=O)c2ccc(F)c(F)c2F)CC1,0,-1,-1,-9,0,-3
COc1ccc2nc(NC(=O)Nc3ccccc3OC)sc2c1,-5,-3,0,0,-2,7
CN(C)c1ccc(/C=N\Nc2nc(-c3ccccc3)cc(=O)[nH]2)cc1,/,1,0,-3,71*,13
Cc1noc(C)c1C(=O)OCC(=O)NCCc1ccccc1,0,-1,0,3,84*,-3
COc1ccc(OC)c(Nc2nc(-c3cccs3)cs2)c1,2,-4,2,-3,-1,-4
O=CNn1cnc2c(oc3nc(-c4ccccc4)cc(-c4ccco4)c32)c1=O,1,-1,-2,-7,-8,-9
Cc1cc(O)c(C(C[N+](=O)[O-])c2ccc(Cl)cc2Cl)c(=O)o1 (stereo not given),13,-2,-2,56*,-6,-6
COc1cc(/C=N/NC(N)=S)cc(Br)c1OCc1ccccc1F,/,-1,2,0,124*,15
COC(=O)c1ccc2c(c1)C(C)(C)C(/C=C/c1ccc(OC)c(OC)c1OC)=[N+]2C,10,0,1,4,-4,18*
O=C(O)c1cccc(Nc2nc(-c3cc4ccccc4oc3=O)cs2)c1,10,-1,0,-6,3,-14
CCN(CC)S(=O)(=O)c1ccc(N2CCN(C)CC2)c(NC(=O)c2cc(=O)c3ccccc3o2)c1,-1,-1,1,-5,1,-4
COCCn1c(SCC(=O)NCc2ccc3c(c2)OCO3)nnc1-c1c[nH]c2ccccc12,1,-1,0,-4,64*,-8
COc1ccc(-n2c(CNC(=O)COc3ccccc3)n[nH]c2=S)cc1,1,0,1,-3,41*,6
Cc1c(NC(=O)c2cc3c(s2)-c2ccccc2OC3)cccc1[N+](=O)[O-],0,-2,0,8,/,-5
O=C(COc1ccc(F)cc1Br)N1CCN(S(=O)(=O)/C=C/c2ccccc2)CC1,/,-1,0,3,54*,-13
COc1ccccc1CN1CCNC(=O)C1CC(=O)NCc1c(C)n[nH]c1C (stereo not given),-4,/,-2,3,51*,-8
CC1CN(CCN2CC(C)N(C=O)CC2C)C(C)CN1C=O (stereo not given),2,1,-2,8,4,-12
COCn1c(-c2ccc(OC)cc2)nc2ccccc21,-5,/,1,11,107*,1
COc1ccc(OCC(=O)Nc2c3c(nn2-c2ccc(OC)cc2)CS(=O)(=O)C3)cc1,4,0,0,0,-1,-8
CCC(C)(C(=O)NC1CCCCC1)N(C(=O)CC1NC(=O)NC1=O)c1c(C)n(C)n(-c2ccccc2)c1=O (stereo not given),/,-2,0,7,34*,-4
CCc1cccc(NC(=O)c2ccc(CNc3c(N4CCCC4)c(=O)c3=O)cc2)c1,-12,1,1,-7,-1,-9
Nc1ccc(N(c2ccccc2)c2ccc(N)cc2)cc1,-6,-1,0,4,16,23*
CCOC(=O)Cc1cnc(NC(=O)CSc2nc3ncnc(N)c3[nH]2)s1,-3,1,-1,-14,/,6
Cc1cc(OCC(=O)N(Cc2ccco2)c2c(N)n(Cc3ccccc3)c(=O)[nH]c2=O)ccc1Cl,-1,0,-2,-4,74*,8
COc1ccc(/C=N/OCC(=O)N(Cc2ccc(OC)cc2)c2ccccc2C(=O)O)cc1,-2,-3,3,/,-5,-2
Cc1ccc(S(=O)(=O)N(CC(=O)N(C(C)C)C(C)C)C(=O)N2CCN(C)CC2)cc1,2,-2,-1,-5,1,-2

# Compound activity deposited in PubChem by Broad Institute.
